The nature of data set [1]: (§1) Lethal dose of compound was determined in mice by standard multidimensional observational assay. The class given is toxicity, organism-based. The conditions noted are these: mouse, in vivo. Summed up: (§2)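 Approximate LD50 in mice, estimated from a standard multidimensional observational assay and calculated by the Litchfield–Wilcoxon method.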
Data set [2] relates to Rattus norvegicus. Put plainly: Effective dose of compound that reduce edema by at least 25% in 50% of animals. The class given is functional. The procedure, abridged: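 Rats, fasted 2 h, water ad libitum; compound given orally in 0.25% methylcellulose, controls vehicle only, at several doses below the 200 mg/kg screen. Carrageenan (1% sterile, 0.05 cm³) injected into left hind foot pad 1 h later. Paw volume measured at 3 h.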

Data set [3] relates to Rattus norvegicus. As to the kind of experiment: Percent reduction of edema was measured after oral administration at 200 mg/kg using carrageenan-induced pedal edema assay. The class given is functional. Summed up: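 Rats fasted 2 h; single oral 200 mg/kg in 0.25% methylcellulose, vehicle controls. Carrageenan (1% sterile, 0.05 cm³) injected into left hind foot pad 1 h after dosing. Paw volume measured at peak swelling, 3 h, by displacement apparatus; edema from differential paw volume, expressed as % reduction vs control.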
(Carrageenan injected into the paw causes an acute inflammation.)

For data set [4], the system named is Rattus norvegicus. As to the kind of experiment: Effective dose of compound that reduce edema in adrenolectomized rats by at least 25% in 50% of animals. The class given is functional. Summed up: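 Rats adrenalectomized several days before assay; otherwise as the intact-rat test: fasted 2 h, oral dosing in 0.25% methylcellulose at several doses, carrageenan (1%, 0.05 cm³) into left hind foot pad 1 h later, paw volume at 3 h.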

The species entered for a further data set is Mus musculus. The data set is described as §1. It is filed as toxicity, organism-based. The conditions noted are these: in vivo. Summed up:
as §2

Where [5] appears, read: Rattus norvegicus, read-out: ED50.

Where “and” joins values, the source holds several entries; their conditions need not be identical. Identical values can stand only once.

Usually LD50 stands for the dose expected to kill half of the subjects tested. Broadly, the ED50 is the dose that gives a 50% effect, or the effect in half of the subjects. In data set [1], `Cc1ccccc1NC(=O)c1c(C)n(-c2ccccc2C)c(C)cc1=O` gave an LD50 of 562 mg/kg. In addition, the results for the ED50 in the data set with Rattus norvegicus [2] (setting [5]) and with Rattus norvegicus [4] were 80 mg/kg and 84.8 mg/kg, respectively. Besides, the Reduction in the data set with Rattus norvegicus [3] (200 mg/kg) is 17% and 49%.

The molecule `COc1ccc(OC)c(NC(=O)c2c(C)n(-c3cc(OC)ccc3OC)c(C)cc2=O)c1` displayed an LD50 in data set [1] of 562 mg/kg. This molecule yielded a Reduction with Rattus norvegicus [3] of 0%.

As to `COc1ccccc1NC(=O)c1c(C)n(-c2ccccc2OC)c(C)cc1=O`, the median lethal dose (LD50) turned out to be 562 mg/kg in data set [1] and 300 mg/kg in the data set listed under Mus musculus. For the same molecule, the results for the ED50 in the data set on Rattus norvegicus [2] (setting [5]) and in the data set on Rattus norvegicus [4] were 28 mg/kg and 200 mg/kg, respectively.

For the molecule `Cc1cc(=O)c(C(=O)Nc2ccccc2Cl)c(C)n1-c1ccccc1Cl`, the 50% lethal dose (LD50) (in data set [1]; in the data set filed under Mus musculus) was 562 mg/kg in each case. The Reduction with Rattus norvegicus [3] (200 mg/kg) is 2% and 8%.

For the molecule `O=C(Nc1ccccc1)c1c(-c2ccccc2)n(-c2ccccc2)c(-c2ccccc2)cc1=O`, the LD50 in data set [1] came out at 562 mg/kg. In addition, in the data set with Rattus norvegicus [3], the Reduction came to 0%.

`Cc1cc(=O)c(C(=O)Nc2ccc(Cl)cc2)c(C)n1-c1ccc(Cl)cc1`: the Reduction in the data set with Rattus norvegicus [3] (200 mg/kg) was 58% and 62%.

`Cc1c(Br)c(=O)c(C(=O)Nc2ccccc2)c(C)n1-c1ccccc1`: the LD50 in data set [1] was 562 mg/kg. Besides, the Reduction in the data set on Rattus norvegicus [3] turned out to be 23%.

Take `Cc1cccc(C)c1NC(=O)c1c(C)n(-c2c(C)cccc2C)c(C)cc1=O`: the Reduction with Rattus norvegicus [3] (200 mg/kg) was 31% and 26%.

With `Cc1cccc(NC(=O)c2c(C)n(-c3cccc(C)c3C)c(C)cc2=O)c1C`, the LD50 in data set [1] is 562 mg/kg. In the data set on Rattus norvegicus [3], this molecule showed a Reduction of 0%.

For `Cc1cc(=O)c(C(=O)Nc2ccccc2)c(C)n1-c1ccccc1`, the median lethal dose (LD50) (in data set [1]; in the data set filed under Mus musculus) was 562 mg/kg in each case. Besides, the ED50 is over 200 mg/kg in the data set on Rattus norvegicus [2] and 200 mg/kg with Rattus norvegicus [2] (setting [5]). In the data set with Rattus norvegicus [3] (200 mg/kg), the Reduction is 25% and 33%.

Take `Cc1cc(C)c(NC(=O)c2c(C)n(-c3c(C)cc(C)cc3C)c(C)cc2=O)c(C)c1`: in the data set on Rattus norvegicus [3], the Reduction was determined as 53%.

Source of the values: ChEMBL document CHEMBL1122003, “Preparation and antiinflammatory activity of 2- and 4-pyridones” (J Med Chem, 1982).
